PABP polyA inh: PABP poly(A) RNA binding inhibitors, primary screen, biochemical, fluorescence polarization, uHTS. Polyadenylate-binding protein 1 (Homo sapiens), P11940. inhibition, % at 35 µM. 1% of 290,000 active;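 also: calls also rest on retests at 20 µM and on dose response follow-up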
Target sequence (P11940 whole entry, looked up): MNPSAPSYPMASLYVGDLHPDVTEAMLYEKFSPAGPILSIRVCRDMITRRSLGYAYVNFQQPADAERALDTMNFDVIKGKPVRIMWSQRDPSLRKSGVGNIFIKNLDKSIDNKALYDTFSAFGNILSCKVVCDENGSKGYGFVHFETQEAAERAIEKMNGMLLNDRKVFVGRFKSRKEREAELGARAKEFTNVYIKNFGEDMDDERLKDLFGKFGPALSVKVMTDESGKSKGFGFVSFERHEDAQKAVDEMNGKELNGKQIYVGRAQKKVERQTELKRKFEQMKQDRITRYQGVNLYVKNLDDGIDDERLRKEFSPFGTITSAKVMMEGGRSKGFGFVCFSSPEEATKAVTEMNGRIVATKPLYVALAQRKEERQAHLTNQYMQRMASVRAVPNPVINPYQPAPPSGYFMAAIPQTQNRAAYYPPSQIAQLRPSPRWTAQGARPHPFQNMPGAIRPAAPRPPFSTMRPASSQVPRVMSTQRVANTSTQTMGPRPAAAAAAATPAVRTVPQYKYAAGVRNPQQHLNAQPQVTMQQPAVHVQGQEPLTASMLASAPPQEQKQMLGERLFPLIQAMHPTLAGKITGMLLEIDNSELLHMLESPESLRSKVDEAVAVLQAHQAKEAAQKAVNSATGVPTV
HCV core dimer: inhibitors of HCV core protein dimerization, primary screen, biochemical, TR-FRET, high-throughput; inhibition, % at 5 µM; 0.33% of 300,000 active; TR-FRET GST/Flag-core106 dimerization, 1536-well;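 active = inhibition above the mean of all tested compounds plus 3 SD, set per screening campaign, cut at about 45% in these data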
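Material: Tagged HCV core106 pair (GST and Flag) | Amount: GST-core106 13.5 nM, Flag-core106 17 nM | Medium: KF-containing HEPES buffer, pH 7.45, DTT, CHAPS, BSA | Reagent: Eu donor and XL665 acceptor anti-tag antibodies | Schedule: 4 h at 22.5 °C | Technique: Time-resolved FRET, ex 340 nm, em 617 and 671 nm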
MLLE-PAM2 inh: inhibitors of PABP1 MLLE–PAM2 peptide binding, primary screen, biochemical, fluorescence polarization, FITC-PAM2, GST-MLLE; 0.36% of 360,000 active; Polyadenylate-binding protein 1 (Homo sapiens), P11940; inhibition, % at 20 µM; AID 588489, 2011; in the data active = inhibition above about 35%, passing the limit was not always enough;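 also: plate controls were DMSO wells with GST-MLLE for no effect and wells lacking GST-MLLE protein for full effect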
FID counter: compounds displacing fluorescent DNA intercalator, primary screen, artefact control for HCV NS3 helicase inhibitor project, biochemical, FID fluorescence | DNA fluorescent intercalator displacement | inhibition, % at 7.9 µM | 0.17% of 290,000 active | AID 1845, 2009; in the data active = inhibition above about 37%;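 also: 0% = vehicle and 100% = reference compound; higher means more ethidium bromide displaced from hairpin DNA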
eIF4H FP inh: human eIF4H binding inhibitors, primary screen, translation initiation inhibitor project, biochemical, uHTS, fluorescence polarization | 0.94% of 290,000 active | Eukaryotic translation initiation factor 4H (Homo sapiens), Q15056 | inhibition, % at 35 µM | eIF4H fluorescence polarization binding assay | AID 2012, 2009;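 also: calls also rest on retests at 20 µM and on dose response follow-up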
NS3 helicase inh: inhibitors of HCV NS3 helicase, primary screen, biochemical, Cy5 molecular beacon fluorescence; Hepatitis C virus NS3 helicase; NS3 helicase DNA unwinding; 0.56% of 290,000 active; inhibition, % at 10.9 µM;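 active = inhibition above the mean of all tested compounds plus 3 SD, set per campaign, cut at about 35% in these data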;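 also: 0% = DMSO wells and 100% = thioflavine S control wells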
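test system = hepatitis C virus NS3 helicase domain fragment enzyme | reagent = annealed dual-labelled DNA beacon duplex, ATP-started | times = 1 h at 25 °C | detection = Cy5 fluorescence, 0 and 60 min reads | read-out basis = percent inhibition from t60/t0 fluorescence ratio | control set = DMSO and thioflavine S | replication = one well per compound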
The depositor's hits bear a star; ? = inconclusive; / = not tested or not shown; + = active, no number. Only some compounds are listed: those with a hit (about 2% of all), similar ones and a draw of the others. Unless noted, no rule for the calls is given here.

SMILES	PABP polyA inh	HCV core dimer	MLLE-PAM2 inh	FID counter	eIF4H FP inh	NS3 helicase inh
CC(C)CNC(=O)c1cccc(NC(=O)c2ccc3c(c2)C(=O)N(C)C3=O)c1	6.1	5.1	11.2	-18.5	-0.1	-3.4
CCSc1nc(-c2ccccc2)c(C#N)c(=O)[nH]1	-2.4	0.1	6.4	-7.6	-5.8	14.6
Oc1ccc(/C=N/Nc2ccc(C(F)(F)F)cn2)cc1	2.6	2.1	7.3	6.0	6.5	1.4
Cn1c2ccccc2c2cc(/C=N/NC(=O)c3cc(O)cc(O)c3)ccc21	65.2*	15.1	7.9	-18.1	94.8*	23.2
Cc1nc(SCC(=O)c2cc3ccccc3oc2=O)c(C#N)c(-c2ccccc2)c1C(=O)Nc1ccccc1	-0.8	17.8	-30.4	-4.0	3.0	28.1
CC(=C\c1ccccc1)/C=C1/SC(=S)N(C(C(=O)O)C(C)C)C1=O (centres undefined)	8.7	/	14.5	-25.1	7.0	22.7
Cc1ccc(NC(=O)CSc2cn[nH]n2)cc1	5.9	-20.5	6.2	-9.3	-5.2	21.2
Cc1cccc(NC2(C(F)(F)F)N=C3SCCN3C2=O)n1 (centres undefined)	0.7	-4.6	39.6*	-0.2	-4.7	1.9
Cc1ccc(NC(=O)c2cc3c(CO)cnc(C)c3oc2=Nc2cccc(C(N)=O)c2)cc1	-0.6	8.8	8.0	-7.2	-6.0	-7.0
COc1cccc(C(NC(C)=O)c2nc(-c3ccc(OC)nc3)cs2)c1 (centres undefined)	/	/	1.7	/	/	/
NC(c1csc(Nc2ccc(C(=O)c3ccccc3)cc2)n1)c1ccccc1Cl (centres undefined)	/	/	-42.8	/	/	/
COc1cc(NC(C)CCCNC(C)C)c2ncccc2c1OC (centres undefined)	/	/	43.8*	/	/	/
COc1cccc(C(=O)Nc2ccc(C3CC3(Cl)Cl)cc2)c1 (centres undefined)	67.1	0.0	-5.1	-2.2	+	-10.7
c1ccc(-c2nnc(-c3ccccc3)nn2)cc1	2.9	-6.2	4.3	-2.4	1.9	-5.4
OC(c1ccc(F)c(F)c1)c1nc(-c2cccc3cccnc23)cs1 (centres undefined)	/	/	-8.1	/	/	/
Nc1nn(S(=O)(=O)c2ccccc2)cc1-c1cccc([N+](=O)[O-])c1	76.1*	5.5	9.6	2.7	+	1.3
CCC(=O)N1CCCC(C)(C(=O)Nc2nccc3ccccc23)C1 (centres undefined)	/	/	-3.5	/	/	/
Cc1cc(-c2n[nH]c(=S)n2-c2ccccc2C)cs1	115.5	2.8	-6.1	-12.7	+	-10.5
Cc1ccc(NC(=O)CN2C(=O)S/C(=C/c3ccncc3)C2=O)cc1	0.2	2.7	47.9*	0.2	5.3	3.9
CC(=O)Nc1ccc(SC[C@H](Cc2ccccc2)N2CC[C@@H](C(C)(C)C)CCC2=O)cc1	/	/	41.7*	/	/	/
COCCNc1nc(NCc2ccc(NC(C)=O)cc2)c2sc(-c3ccccc3)cc2n1	/	/	-2.5	/	/	/
COc1ccccc1NC(=S)NC(=O)/C=C/c1ccco1	5.9*	7.1	-1.0	-11.1	77.3	10.7
Cn1cnc([N+](=O)[O-])c1S(=O)(=O)Oc1ccc(Cl)cc1	/	/	40.7*	/	/	/
CCc1cccc2c1NC(=O)[C@]21[C@@H]2C(=O)N(Cc3ccccc3)C(=O)[C@@H]2[C@@H]2CCCN21	12.4	54.9*	1.0	-46.0	19.8	-3.4
CSc1ccccc1NC(=S)Nc1ccc(S(N)(=O)=O)cc1	-0.1	-0.4	36.3*	0.5	4.1	2.3
SMILES	PABP polyA inh	HCV core dimer	MLLE-PAM2 inh	FID counter	eIF4H FP inh	NS3 helicase inh
CCN1C/C(=C\c2cccc(C)c2)c2nc3ccccc3c(C(=O)O)c2C1	87.8*	/	/	-12.3	?	-9.5
Cc1cc(O)c(C2=Nc3ccccc3SC(c3ccc(Cl)cc3)C2)c(=O)o1 (centres undefined)	5.8	0.3	27.4	2.6	-3.9	2.8
CCOc1cccc(-c2nc3c(s2)CCc2onc(-c4cccc([N+](=O)[O-])c4)c2-3)c1	/	-5.3	-5.8	/	/	/
COc1ccc(S(=O)(=O)C(C#N)c2nc3ccccc3nc2N2CCC(C)CC2)cc1 (centres undefined)	107.7*	8.0	/	/	63.5*	/
COc1ccc(NC(=O)CSc2nnc(CCC(=O)O)c(=O)n2N)cc1	-5.0	3.1	46.0*	-20.2	5.7	1.5
COC(=O)c1scc2c(=O)cc(C(F)(F)F)[nH]c12	35.6	-8.4	55.6*	-1.2	48.4	-3.7
N#Cc1c(N)n(-c2ccc(C(=O)O)cc2)c2nc3ccccc3nc12	37.0	6.7	-42.8	-3.6	79.5*	7.4
c1ccc(OCCN2CCN(C(c3ccccc3)c3ccccc3)CC2)cc1	-2.8	0.9	6.8	17.2	-7.1	-52.1
CCOc1cc(N2CCOCC2)c(OCC)cc1NS(=O)(=O)c1ccc(Cl)s1	26.4	-6.5	15.6	-21.3	97.4*	4.3
Cc1c(C(=O)NN2CCCCC2)nn(-c2ccc(Cl)cc2Cl)c1-c1ccc(I)cc1	1.1	24.9	/	-24.2	-3.0	-11.0
CCCn1cnc2c(c1=O)c1nc3ccccc3nc1n2CCC1=CCCCC1	-2.1	/	/	-1.4	-4.6	0.8
O=c1c2ccccc2nnn1CSc1nnc(COc2ccc(Cl)cc2)n1Cc1ccco1	-6.3	10.7	-4.6	0.0	6.6	6.4
Cc1cccc(N(C)S(=O)(=O)c2ccc3c(c2)C(C)(C)C(=O)N3C)c1	-0.1	54.1*	-11.4	-30.3	9.8	1.2
Cc1ccc(S(=O)(=O)N2CCOCC2)cc1C(=O)N1C(=O)c2cccc(N)c2C1=O	70.8*	18.3	10.2	0.4	56.9*	-0.9
COc1ccc(-c2csc(NC(=S)NC(=O)/C=C/c3ccco3)n2)cc1OC	10.5*	16.3	24.7	-6.5	88.7*	5.4
Cc1c(C(C)(C)C)c(C=S)n2ccccc12	111.0*	1.8	29.5	0.8	77.3*	9.0
Cc1cc2cc(CNC(=O)CCC(=O)O)ccc2n1C	2.1	4.1	16.7	-14.3	2.8	6.1
COC/C=C/C1=CC2=CC(=O)C(C)(OC(=O)c3cnc4ccccc4n3)C(=O)C2=CN1Cc1ccc(OC)cc1 (centres undefined)	28.9	37.1	5.8	/	50.1*	/
COc1ccc(NC(=O)C2Cc3c(-c4cccc(F)c4)ccnc3O2)cc1OC (centres undefined)	/	/	11.3	/	/	/

Assay outcomes from PubChem.
